Activity and Kd data for 27 compounds are collected here from ChEMBL document CHEMBL4813918, “From off-to on-target: New BRAF-inhibitor-template-derived compounds selectively targeting mitogen activated protein kinase kinase 4 (MKK4)” (Eur J Med Chem, 2021).

Each structure is given as a SMILES string.

In experiment [1] the target is T1, Dual specificity mitogen-activated protein kinase kinase 7 (Homo sapiens) (UniProt O14733).
T1 sequence (whole entry): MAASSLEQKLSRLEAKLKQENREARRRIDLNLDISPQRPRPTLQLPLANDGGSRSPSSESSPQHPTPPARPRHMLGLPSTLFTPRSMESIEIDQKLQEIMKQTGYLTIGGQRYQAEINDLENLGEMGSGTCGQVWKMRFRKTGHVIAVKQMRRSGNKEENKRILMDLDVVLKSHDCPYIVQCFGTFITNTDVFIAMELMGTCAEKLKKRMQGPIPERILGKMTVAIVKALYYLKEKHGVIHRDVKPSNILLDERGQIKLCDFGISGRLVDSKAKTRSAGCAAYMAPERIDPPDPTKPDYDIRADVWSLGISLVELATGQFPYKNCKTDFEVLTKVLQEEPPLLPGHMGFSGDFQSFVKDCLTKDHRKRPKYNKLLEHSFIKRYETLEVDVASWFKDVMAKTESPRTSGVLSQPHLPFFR
In words: Binding affinity to wild type full length human MKK7 (M1 to R419 residues) expressed in mammalian expression system assessed as residual activity at 100 nM measured by Kinomescan assay.

The target of experiment [2] is T2, Dual specificity mitogen-activated protein kinase kinase 4 (Mus musculus, UniProt P47809).
T2 sequence (P47809 whole entry): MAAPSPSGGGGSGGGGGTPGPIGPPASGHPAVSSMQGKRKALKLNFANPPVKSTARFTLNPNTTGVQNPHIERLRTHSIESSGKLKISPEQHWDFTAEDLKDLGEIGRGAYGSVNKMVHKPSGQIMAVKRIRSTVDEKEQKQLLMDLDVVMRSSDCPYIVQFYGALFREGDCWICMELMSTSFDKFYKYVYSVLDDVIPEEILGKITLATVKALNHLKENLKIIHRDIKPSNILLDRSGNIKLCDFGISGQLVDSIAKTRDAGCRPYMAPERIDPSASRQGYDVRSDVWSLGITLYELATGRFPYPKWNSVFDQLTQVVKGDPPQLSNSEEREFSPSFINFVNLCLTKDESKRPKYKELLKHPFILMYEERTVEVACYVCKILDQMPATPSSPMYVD
Put plainly: Binding affinity to GST tagged mouse MKK4 expressed in Escherichia coli expression system measured by Kinomescan assay. Put shortly: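 Competition binding: compound competes with an immobilized multikinase inhibitor for the site on DNA-tagged MKK4. Bound kinase is quantified by qPCR. Kd values are determined in duplicate.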

The target in experiment [3] is Mitogen-activated protein kinase kinase kinase kinase 5 (Homo sapiens) (UniProt Q9Y4K4). In words: Binding affinity to wild type partial length human MAP4K5 (M1 to P297) expressed in Bacterial expression system assessed as residual activity at 100 nM measured by Kinomescan assay relative to control.
Experiment [4] deals with Mitogen-activated protein kinase kinase kinase 20 (Homo sapiens) (UniProt Q9NYL2). Put plainly: Binding affinity to wild type partial length human ZAK (M1 to L331) expressed in bacterial expression system assessed as residual activity at 100 nM measured by Kinomescan assay.
Chain of Mitogen-activated protein kinase kinase kinase 20 (Homo sapiens) (Q9NYL2 2-800 limits assumed): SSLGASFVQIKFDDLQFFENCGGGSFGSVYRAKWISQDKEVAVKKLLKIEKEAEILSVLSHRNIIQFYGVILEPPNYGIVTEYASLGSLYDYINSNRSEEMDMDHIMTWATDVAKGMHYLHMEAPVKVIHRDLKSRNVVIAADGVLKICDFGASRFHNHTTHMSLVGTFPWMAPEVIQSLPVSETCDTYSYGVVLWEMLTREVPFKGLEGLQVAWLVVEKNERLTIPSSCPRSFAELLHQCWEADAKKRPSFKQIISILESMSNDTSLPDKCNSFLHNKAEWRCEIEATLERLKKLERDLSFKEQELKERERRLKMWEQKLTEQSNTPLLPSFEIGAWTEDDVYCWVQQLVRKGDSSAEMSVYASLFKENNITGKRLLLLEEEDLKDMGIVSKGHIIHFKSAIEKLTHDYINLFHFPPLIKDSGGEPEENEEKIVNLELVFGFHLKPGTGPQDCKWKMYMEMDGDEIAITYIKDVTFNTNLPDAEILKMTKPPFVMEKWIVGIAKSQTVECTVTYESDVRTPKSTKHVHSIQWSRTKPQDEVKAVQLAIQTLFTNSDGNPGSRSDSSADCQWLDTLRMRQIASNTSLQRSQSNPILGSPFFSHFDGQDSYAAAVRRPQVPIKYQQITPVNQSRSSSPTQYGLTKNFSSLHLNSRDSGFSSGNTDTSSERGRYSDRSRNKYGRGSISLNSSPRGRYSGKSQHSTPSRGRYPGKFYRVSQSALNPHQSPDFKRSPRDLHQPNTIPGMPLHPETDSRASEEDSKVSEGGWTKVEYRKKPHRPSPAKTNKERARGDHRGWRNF

Chain of Mitogen-activated protein kinase kinase kinase kinase 5 (Homo sapiens) (Q9Y4K4 whole entry, looked up): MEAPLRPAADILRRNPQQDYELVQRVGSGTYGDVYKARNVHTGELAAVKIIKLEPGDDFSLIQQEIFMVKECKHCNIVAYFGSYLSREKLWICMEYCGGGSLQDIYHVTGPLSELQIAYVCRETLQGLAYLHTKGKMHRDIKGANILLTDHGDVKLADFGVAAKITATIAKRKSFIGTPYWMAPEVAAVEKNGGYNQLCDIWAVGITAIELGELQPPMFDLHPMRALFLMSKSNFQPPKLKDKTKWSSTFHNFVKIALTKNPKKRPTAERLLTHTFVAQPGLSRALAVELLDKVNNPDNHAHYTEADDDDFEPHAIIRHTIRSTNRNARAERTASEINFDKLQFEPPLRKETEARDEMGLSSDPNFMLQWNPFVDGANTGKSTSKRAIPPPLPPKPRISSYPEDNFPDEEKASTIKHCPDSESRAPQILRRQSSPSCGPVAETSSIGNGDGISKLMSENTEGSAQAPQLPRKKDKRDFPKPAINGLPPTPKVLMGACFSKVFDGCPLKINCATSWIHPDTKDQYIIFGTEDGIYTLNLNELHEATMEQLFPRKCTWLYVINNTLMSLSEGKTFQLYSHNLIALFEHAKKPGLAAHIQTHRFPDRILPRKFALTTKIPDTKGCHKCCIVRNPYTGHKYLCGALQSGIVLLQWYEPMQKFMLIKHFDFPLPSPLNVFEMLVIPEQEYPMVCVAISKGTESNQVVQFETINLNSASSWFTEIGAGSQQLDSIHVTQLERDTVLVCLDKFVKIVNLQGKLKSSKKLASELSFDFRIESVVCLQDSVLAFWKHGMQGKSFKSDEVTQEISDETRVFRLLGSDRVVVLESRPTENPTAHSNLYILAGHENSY

Broadly, the Kd is the constant that tells how readily two partners part at equilibrium. Read a low Kd as tighter binding. Turning to `COc1ncc(-c2cnc3[nH]cc(C(=O)c4cccc(NS(=O)(=O)Cc5ccccc5)c4F)c3c2)cn1`, the Activity is 70% in experiment [1], 86% in experiment [3] and 38% in experiment [4]. The same compound registered a dissociation constant Kd in experiment [2] of 0.85 nM.
With `O=C(c1cccc(NS(=O)(=O)Cc2ccccc2)c1F)c1c[nH]c2ncc(-c3cc4c(cc3Cl)OCCO4)cc12`, the Activity stood at 100% in experiment [1], 98% in experiment [3] and 94% in experiment [4]. This compound displayed a dissociation constant Kd in experiment [2] of 3.5 nM.
As to `CCCS(=O)(=O)Nc1ccc(F)c(C(=O)c2c[nH]c3ncc(-c4ccco4)cc23)c1F`, the Activity was 95% in experiment [1], 78% in experiment [3] and 2.1% in experiment [4].
As to `CCCS(=O)(=O)Nc1ccc(F)c(C(=O)c2c[nH]c3ncc(-c4ccccc4)cc23)c1F`, the Activity in experiment [1] worked out at 100%; in experiment [3], 29%; in experiment [4], 0.5%.
The matching figures for `CCCS(=O)(=O)Nc1ccc(F)c(C(=O)c2c[nH]c3ncc(-c4ccc(OC)cc4Cl)cc23)c1F`: 100%, 100% and 18%.
As to `O=C(c1c(F)ccc(NS(=O)(=O)CCc2ccccc2)c1F)c1c[nH]c2ncc(-c3ccc(Cl)cc3)cc12`, the Activity in experiment [1] stood at 97%; in experiment [3], 100%; in experiment [4], 53%.
As to `CCCS(=O)(=O)Nc1ccc(F)c(C(=O)c2c[nH]c3ncc(-c4cnccn4)cc23)c1F`, the Activity in experiment [1] was found to be 83%; in experiment [3], 75%; in experiment [4], 11%.
For the compound `CS(=O)(=O)Nc1ccc(F)c(C(=O)c2c[nH]c3ncc(-c4ccc(Cl)cc4)cc23)c1F`, the Activity in experiment [1] amounted to 87%; in experiment [3], 63%; in experiment [4], 2.6%.
`CCCS(=O)(=O)Nc1ccc(F)c(C(=O)c2c[nH]c3ncc(-c4ccc(Cl)cc4)cc23)c1F` [VEMURAFENIB]: the Activity amounted to 100% in experiment [1], 48% in experiment [3] and 5.3% in experiment [4]. This compound displayed a dissociation constant (Kd) in experiment [2] of 8.2 nM.
As for `CCCCCS(=O)(=O)Nc1ccc(F)c(C(=O)c2c[nH]c3ncc(-c4ccc(Cl)cc4)cc23)c1F`, the Activity came out at 89% in experiment [1], 98% in experiment [3] and 55% in experiment [4].
Turning to `O=C(c1cccc(NS(=O)(=O)Cc2ccccc2)c1F)c1c[nH]c2ncc(-c3ccc(Cl)cc3)cc12`, the Activity in experiment [1] was found to be 97%; in experiment [3], 72%; in experiment [4], 66%.
Regarding `O=C(c1cccc(NS(=O)(=O)Cc2ccccc2)c1F)c1c[nH]c2ncc(-c3cnc(C4CC4)nc3)cc12`, the Activity in experiment [1] was determined as 86%; in experiment [3], 82%; in experiment [4] it was 80%. Further, the equilibrium dissociation constant (Kd) in experiment [2] came out at 1.1 nM.
In the case of `CCCS(=O)(=O)Nc1ccc(F)c(C(=O)c2c[nH]c3ncc(-c4ccc5c(c4)OCCO5)cc23)c1F`, the Activity came to 100% in experiment [1], 84% in experiment [3] and 2.2% in experiment [4].
For the compound `CCCS(=O)(=O)Nc1ccc(F)c(C(=O)c2c[nH]c3ncc(-c4cc5c(cc4Cl)OCCO5)cc23)c1F`, the Activity is 97% in experiment [1], 98% in experiment [3] and 20% in experiment [4].
On to `COc1ccc(-c2cnc3[nH]cc(C(=O)c4cccc(NS(=O)(=O)Cc5ccccc5)c4F)c3c2)c(Cl)c1`, for which the Activity in experiment [1] is 100%; in experiment [3], 79%; in experiment [4], 87%.
Consider `O=C(c1cccc(NS(=O)(=O)Cc2ccccc2)c1F)c1c[nH]c2ncc(-c3cccnc3)cc12`, for which the Activity in experiment [1] worked out at 85%; in experiment [3], 20%; in experiment [4], 1.7%.
In the case of `CCCS(=O)(=O)Nc1ccc(F)c(C(=O)c2c[nH]c3ncc(-c4ncccn4)cc23)c1F`, the figures for the Activity in experiment [1], in experiment [3] and in experiment [4] were 90%, 92% and 39%, respectively.
With `CCCS(=O)(=O)Nc1ccc(F)c(C(=O)c2c[nH]c3ncc(-c4ccccc4OC)cc23)c1F`, the Activity is 100% in experiment [1], 43% in experiment [3] and 16% in experiment [4].
The matching figures for `CCCS(=O)(=O)Nc1ccc(F)c(C(=O)c2c[nH]c3ncc(-c4cccc(F)c4)cc23)c1F`: 90%, 45% and 0.8%.
The matching figures for `CCCCS(=O)(=O)Nc1ccc(F)c(C(=O)c2c[nH]c3ncc(-c4ccc(Cl)cc4)cc23)c1F`: 100%, 75% and 29%.
With `CCCS(=O)(=O)Nc1ccc(F)c(C(=O)c2c[nH]c3ncc(-c4ccc(F)cc4Cl)cc23)c1F`, the Activity in experiment [1] amounted to 100%; in experiment [3], 100%; in experiment [4], 19%.
As to `Cc1nc(NC(C)CO)c2c(n1)[nH]c1ccc(O)cc12` (stereo not given), the Activity in experiment [1] worked out at 100%; in experiment [3], 95%; in experiment [4], 81%.
Consider `O=C(c1c(F)ccc(NS(=O)(=O)Cc2ccccc2)c1F)c1c[nH]c2ncc(-c3ccc(Cl)cc3)cc12`, for which the Activity in experiment [1] was 100%; in experiment [3], 94%; in experiment [4] it was 30%.
As for `CCCS(=O)(=O)Nc1ccc(F)c(C(=O)c2c[nH]c3ncc(-c4ccc(OC)cc4OC)cc23)c1F`, the Activity in experiment [1] was determined as 87%; in experiment [3] it was 84%; in experiment [4] it was 1.6%.
With `CCCS(=O)(=O)Nc1ccc(F)c(C(=O)c2c[nH]c3ncc(-c4cccc(C)c4)cc23)c1F`, the Activity is 97% in experiment [1], 28% in experiment [3] and 0.7% in experiment [4].
The matching figures for `O=C(c1cccc(NS(=O)(=O)Cc2ccccc2)c1F)c1c[nH]c2ncc(-c3cc4c(cc3Cl)OCO4)cc12`: 100%, 66% and 80%.
Regarding `CCCS(=O)(=O)Nc1ccc(F)c(C(=O)c2c[nH]c3ncc(-c4cccc(OC)c4)cc23)c1F`, the Activity in experiment [1] came out at 100%; in experiment [3], 18%; in experiment [4], 23%.
